Among the data in ChEMBL document CHEMBL1126275, “Conformationally restrained, chiral (phenylisopropyl)amino-substituted pyrazolo[3,4-d]pyrimidines and purines with selectivity for adenosine A1 and A2 receptors” (J Med Chem, 1992) are Selectivity ratio, Ki and IC50 values, retold here.

Test [1] deals with Adenosine receptors; A1 & A2 (Rattus norvegicus) (UniProt P29276+P25099+P30543). Nature of the test: Selectivity ratio against Adenosine A1 and A2 Receptors, ratio of Ki. It counts as protein assay. In short, it runs like this:
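Ratio of A2 Ki ([³H]NECA, rat striatum, 25 °C) to A1 Ki ([³H]CHA, whole rat brain membranes, 25 °C). Each Ki is a geometric mean from a single triplicate determination.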

The target in test [2] is T1, Adenosine receptor A1 (Rattus norvegicus, UniProt P25099).
T1 sequence (P25099 whole entry): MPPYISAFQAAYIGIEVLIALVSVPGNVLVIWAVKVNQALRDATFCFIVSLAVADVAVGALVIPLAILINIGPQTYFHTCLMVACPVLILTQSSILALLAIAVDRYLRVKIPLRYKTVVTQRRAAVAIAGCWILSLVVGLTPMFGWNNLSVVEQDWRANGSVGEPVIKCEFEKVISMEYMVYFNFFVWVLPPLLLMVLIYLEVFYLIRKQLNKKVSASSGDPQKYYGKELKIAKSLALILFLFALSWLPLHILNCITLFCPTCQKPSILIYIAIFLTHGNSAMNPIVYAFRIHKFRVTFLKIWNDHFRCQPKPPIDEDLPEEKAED
Put plainly: Inhibition of [3H]CHA binding to Adenosine A1 receptor in whole rat brain membranes. The class given is cell membranes. The gist of the method: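 Whole rat brain membranes; [³H]CHA binding measured at 25 °C. Compounds from millimolar DMSO stocks diluted in water. Ki given as geometric mean ± standard error of a single determination run in triplicate.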

The next test deals with Adenosine A2 receptor (Rattus norvegicus, UniProt P29276+P30543). Nature of the test: Inhibition of [3H]NECA binding to Adenosine A2 receptor in rat brain striatum. It counts as tissue-based. In short, it runs like this: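 [³H]NECA binding in rat brain striatum at 25 °C. Compounds from millimolar DMSO stocks diluted in water. Ki given as geometric mean ± standard error of a single determination in triplicate.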

Test [3] deals with T1, Adenosine receptor A1. Put plainly: Inhibition of [3H]CHA binding to Adenosine A1 receptor in rat cerebral cortical membranes. It counts as cell membranes, Membrane. In short, it runs like this: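 Rat cerebral cortical membranes; displacement of [³H]CHA binding. Test compounds held as millimolar DMSO stocks, warmed to room temperature and diluted in water. Values from a single competition experiment, each concentration in triplicate.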

Bounds are passed on as bounds.

Turning to `CCCOc1nc(N[C@H](CO)Cc2ccccc2)c2cnn(-c3ccccc3)c2n1` (stereo in doubt; 10b) [listing 1 of 2 here], the Selectivity ratio in test [1] came out at 1.

As usually defined, the Ki is a measure of affinity in units of concentration, obtained from inhibition or displacement. Read a low Ki as a stronger hold on the target. For the compound `CCCOC1=Nc2c(cnn2-c2ccccc2)C2=N[C@H](C)[C@@H](c3ccccc3)N12`, the figures for the Ki at Adenosine receptor A1 [2] and on Adenosine A2 receptor were 7.4 µM and 11 µM, respectively. Also, the Selectivity ratio in test [1] is 1.5.

In the case of `CCCOc1nc(N[C@@H](CO)Cc2ccccc2)c2ncn(-c3ccccc3)c2n1`, the Ki was 0.44 µM at Adenosine receptor A1 [2] and 30 µM at Adenosine A2 receptor. Besides, in test [1], the Selectivity ratio stood at 68.

Consider `CCCOC1=Nc2c(ncn2-c2ccccc2)C2=N[C@@H](Cc3ccccc3)CN12`, for which, at Adenosine A2 receptor, the Ki amounted to 1.6 µM. Moreover, the Selectivity ratio in test [1] turned out to be 0.18.

Regarding `CCCOc1nc(N[C@H](CO)Cc2ccccc2)c2ncn(-c3ccccc3)c2n1`, the results for the inhibition constant (Ki) on Adenosine receptor A1 [2] and at Adenosine A2 receptor were 0.096 µM and 5.6 µM, respectively. Moreover, in test [1], the Selectivity ratio came to 58.

Broadly, the IC50 is the midpoint of a concentration-inhibition curve. Lower therefore signals inhibition by little substance. At Adenosine receptor A1 [3], `CCCn1c(=O)n(C)c(=O)c2cnn(-c3ccccc3)c21` came in with a concentration for half-maximal inhibition (IC50) of 35 µM.

Turning to `CCCOC1=Nc2c(cnn2-c2ccccc2)C2=N[C@@H](Cc3ccccc3)CN12`, the values for the Ki at Adenosine receptor A1 [2] and on Adenosine A2 receptor were 9.4 µM and 3.3 µM, respectively. Also, the Selectivity ratio in test [1] was found to be 0.35.

For `CCCOC1=Nc2c(ncn2-c2ccccc2)C2=N[C@H](Cc3ccccc3)CN12`, the Ki at Adenosine receptor A1 [2] was determined as 3.2 µM; at Adenosine A2 receptor, 72 µM. In addition, in test [1], the Selectivity ratio was found to be 22.

With `CCCOc1nc(N[C@H](CO)Cc2ccccc2)c2cnn(-c3ccccc3)c2n1` (stereo in doubt; 10b) [listing 2 of 2 here], the Ki on Adenosine receptor A1 [2] is 0.35 µM; at Adenosine A2 receptor, 0.37 µM.

As to `CCCOc1nc(N[C@@H](C)[C@H](O)c2ccccc2)c2cnn(-c3ccccc3)c2n1`, the Ki worked out at 6.3 µM at Adenosine receptor A1 [2] and 1.4 µM at Adenosine A2 receptor. In addition, the Selectivity ratio in test [1] was determined as 0.22.

As for `CCCOc1nc(N[C@H](CO)Cc2ccccc2)c2cnn(-c3ccccc3)c2n1` (stereo in doubt; 10a) [listing 1 of 2 here], the Ki was determined as 1.6 µM on Adenosine receptor A1 [2] and 4.2 µM on Adenosine A2 receptor.

`CCCOC1=Nc2c(cnn2-c2ccccc2)C2=N[C@@H](C)[C@H](c3ccccc3)N12`: the Ki on Adenosine receptor A1 [2] stood at 33 µM; on Adenosine A2 receptor, 45 µM. Besides, the Selectivity ratio in test [1] stood at 1.4.

As for `CCCOc1nc(N[C@H](CO)Cc2ccccc2)c2cnn(-c3ccccc3)c2n1` (stereo in doubt; 10a) [listing 2 of 2 here], the Selectivity ratio in test [1] amounted to 2.6.

As to `COc1nc2c(cnn2-c2ccccc2)c(=O)n1C`, the IC50 on Adenosine receptor A1 [3] is 4.8 µM.

On to `CCCOC1=Nc2c(cnn2-c2ccccc2)C2=N[C@H](Cc3ccccc3)CN12`, for which the Ki on Adenosine receptor A1 [2] was 0.62 µM; on Adenosine A2 receptor, more than 100 µM. Moreover, the Selectivity ratio in test [1] is more than 100.

`CCCOc1nc(N[C@H](C)[C@@H](O)c2ccccc2)c2cnn(-c3ccccc3)c2n1`: the Ki at Adenosine receptor A1 [2] came to 1 µM; at Adenosine A2 receptor it was 0.31 µM. The Selectivity ratio in test [1] is 0.31.

As for `Cn1c(=O)c2cnn(-c3ccccc3)c2n(C)c1=O`, the half-maximal inhibitory concentration (IC50) at Adenosine receptor A1 [3] is 33 µM.
